CRFR2-BP ag – agonists of CRF-BP/CRF-R2 complex, primary screen, cell-based, HEK293, calcium dye fluorescence, uHTS. 350,000 compounds, 0.46% hits. calcium dye fluorescence (FLIPR); percent of saturating CRF peptide response. CRF-binding protein / CRF receptor 2 complex (human). activation, % at 13.2 µM. AID 588473, 2011;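 active = activation of at least 50%, plus an integration ratio under a set limit after plate pattern correction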;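 note: plate controls were neutral control wells without compound for no effect and CRF at EC100 for full effect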
TRPML3 ag – human TRPML3 channel agonists, primary screen, cell-based, HEK293 TRPML3-YFP, Fluo-8 calcium fluorescence, 3 µM; Mucolipin-3 (Homo sapiens), Q8TDD5; 220,000 compounds, 0.29% hits; AID 1448, 2008; activation, % at 3 µM; 100% = the carbachol control signal;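 active = activation above its plate's cutoff, the mean activation of the plate's test wells plus 3 SD, cut at about 12% in these data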;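 note: 0% = DMSO only wells and 100% = carbachol wells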
Target sequence (Q8TDD5 whole entry, looked up): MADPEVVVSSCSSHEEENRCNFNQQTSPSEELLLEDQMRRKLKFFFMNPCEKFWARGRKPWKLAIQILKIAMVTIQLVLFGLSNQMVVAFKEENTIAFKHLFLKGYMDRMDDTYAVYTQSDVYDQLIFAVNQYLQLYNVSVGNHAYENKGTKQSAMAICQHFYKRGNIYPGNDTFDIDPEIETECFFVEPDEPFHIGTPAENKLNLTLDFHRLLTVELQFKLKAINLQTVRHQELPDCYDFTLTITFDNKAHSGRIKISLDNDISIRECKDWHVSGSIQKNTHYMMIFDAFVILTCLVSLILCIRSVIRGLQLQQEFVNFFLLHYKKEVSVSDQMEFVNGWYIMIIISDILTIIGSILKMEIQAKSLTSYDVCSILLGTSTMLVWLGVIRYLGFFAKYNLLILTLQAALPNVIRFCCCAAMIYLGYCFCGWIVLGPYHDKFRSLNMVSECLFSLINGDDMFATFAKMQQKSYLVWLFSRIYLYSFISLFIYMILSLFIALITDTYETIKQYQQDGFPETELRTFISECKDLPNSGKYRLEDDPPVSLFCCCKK
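Test system – HEK293 line with stable expression of human TRPML3-YFP channel · Control set – carbachol 87 µM final as high control (100%), DMSO as low control (0%) · Signal – Fluo-8 calcium dye fluorescence, ex 470-495, em 515-575 nm · Incubation – 1-h 37 °C dye load, 5-s basal, 120-s post-compound reads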
zfTRPN1 agonist – zebrafish TRPN1 channel agonists, primary screen, cell-based, HEK293, calcium fluorescence. transient receptor potential cation channel N1 (TRPN1/NompC), Danio rerio. activation, % at 3 µM. AID 1424, 2008. 220,000 compounds, 0.18% hits. HEK293 zebrafish TRPN1-YFP, Fluo-8 calcium fluorescence; 100% = response to 87 µM carbachol;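 active = activation above its plate's cutoff, the mean activation of test wells on that plate plus 3 SD, cut at about 19% in these data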;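 note: 0% = DMSO alone and 100% = 87 µM carbachol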
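System: zebrafish TRPN1-YFP in HEK293 cells / Dosing: 3 µM single point / Timing: dye loading 1 h at 37 °C, then 30 min room temperature / Signal: Fluo-8 calcium fluorescence, excitation 470-495 nm, emission 515-575 nm / Read-out basis: percent activation from peak over basal fluorescence ratio, control-normalized / Control set: high carbachol 87 µM, low DMSO alone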
OXTR potentiate – human OXTR potentiators, primary screen, fluorescence, CHO-OTR cells, Fluo-8 calcium. Oxytocin receptor (Homo sapiens), P30559. Fluo-8 calcium fluorescence, potentiator mode; 0% = oxytocin EC15, 100% = EC100. activation, % at 3 µM. 320,000 compounds, 0.061% hits;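 active = activation above that plate's cutoff, the mean activation of tested compounds plus 3 SD, cut at about 6.6% in these data, passing the limit was not always enough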;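 note: 100% uses oxytocin at 75 nM as the full agonist control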
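test system = CHO-OTR cells, human receptor | compound = single-point 3.0 µM | schedule = 6 min compound pre-incubation at room temperature, 100 s kinetic read | signal = Fluo-8 no-wash calcium dye fluorescence, excitation 470-495 nm, emission 515-575 nm | repeats = single well per compound, singlicate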
OXTR ag – human OXTR agonists, primary screen, fluorescence, CHO-OTR cells, Fluo-8 calcium; Oxytocin receptor (Homo sapiens), P30559; Fluo-8 calcium fluorescence; normalized: DMSO 0%, oxytocin 100%; activation, % at 3 µM; 320,000 compounds, 0.32% hits; AID 2435, 2010;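 active = activation above the mean of all tested compounds plus 3 SD, cutoff set per screening run, cut at about 20% in these data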;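 note: peak over basal fluorescence ratio from a 100 s FLIPR kinetic read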
V1R ag counter – agonists of human V1a receptor, primary screen, counter-screen for OXTR agonist project, fluorescence, CHO-V1R cells; Vasopressin V1a receptor (Homo sapiens), P37288; Fluo-8 calcium fluorescence, agonist mode; 0% DMSO, 100% 3 nM vasopressin; activation, % at 3 µM; 320,000 compounds, 0.25% hits; AID 2797, 2010;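 active = activation above the mean activation of all tested compounds plus 3 SD, per screening run, cut at about 20% in these data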;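 note: signal is peak over basal fluorescence ratio across a 100 second FLIPR read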
OXTR ag confirm – human OXTR agonists, confirmation, fluorescence, CHO-OTR cells, triplicate; shares compounds with OXTR ag; Fluo-8 calcium fluorescence, agonist; activation, % at 3 µM; 390 compounds, 20% hits; AID 434963, 2010;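 active = mean activation above about 20% derived from the earlier single-dose screen, limit read from the data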;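 note: peak over minimum fluorescence ratio per well during a 100 second FLIPR read; 0% = DMSO alone and 100% = oxytocin high control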
V1R ag counter 3x – V1a receptor agonists, calcium signal, counter-screen for OXTR agonist project, triplicate, fluorescence, CHO-V1R cells | shares compounds with OXTR ag | 390 compounds, 10% hits | activation, % at 3 µM | AID 434991, 2010 | Fluo-8 calcium fluorescence;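 active = mean activation over triplicate exceeds the hit threshold set in the earlier primary screen, cut at about 20% in these data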;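 note: peak over basal fluorescence ratio within a 100 second read; 0% = DMSO alone and 100% = 3 nM vasopressin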
An asterisk follows results filed as active; i = inactive; · = no result given; ! = not active in a repeat. Only some compounds are listed: those with a hit (about 0.85% of all), similar ones and a draw of the others.

SMILES | CRFR2-BP ag | TRPML3 ag | zfTRPN1 agonist | OXTR potentiate | OXTR ag | V1R ag counter | OXTR ag confirm | V1R ag counter 3x
O=C(NCc1ccc(OC(F)(F)F)cc1)c1cccc2c1C(=O)c1ccc(N3CCC(Cc4ccccc4)CC3)cc1S2(=O)=O | 63.2* | · | · | -2.2 | 22.8* | 6.2 | 22.2* | 26.5*
O=S(=O)(/N=S1\CC=CCN1S(=O)(=O)c1ccccc1)c1ccccc1 (configuration not stated) | 38.8 | · | · | · | · | · | · | ·
COc1cccc(NS(=O)(=O)c2ccc3c(c2)CCN3C(C)=O)c1 | 1.6 | · | · | -21.7 | 19.9* | 13.8 | 9.2 | 9.0
CN(C)Cc1c(O)ccc2oc(Cc3ccccc3)cc12 | 0.9 | 2.1 | 2.2 | -18.7 | 23.4* | 13.8 | 0.9 | 1.4
O=C(O)c1ccc(N/N=C/c2cn(Cc3ccc(F)cc3)c3ccccc23)cc1 | -0.4 | -0.8 | 1.5 | -17.0 | 20.7* | 20.0 | 10.4 | 6.5
Brc1ccc2[nH]c3c(N4CCc5ccccc5C4)ncnc3c2c1 | 0.8 | 1.7 | 3.6 | -20.9 | 23.5* | 9.8 | 7.3 | 8.0
CCOC(=O)c1cc2n(c1/N=C/N(C)C)-c1ccccc1C2=O | 30.8 | 0.6 | 1.2 | -10.5 | 24.5* | 15.4 | 26.1* | 33.0*
CC(=O)N1CCc2cc(S(=O)(=O)Nc3cccc(C(F)(F)F)c3)ccc21 | 2.9 | 1.6 | 3.2 | -19.1 | 13.2 | 8.8 | · | ·
O=C(Nc1cccc([N+](=O)[O-])c1)c1cc2ccccc2cc1O | 38.7 | 17.1* | 26.8* | -9.1 | 24.7* | 14.0 | 16.1 | 12.8
Cc1ccc(/C=C(\NC(=O)c2ccccc2)C(=O)NC2CCN(Cc3ccccc3)CC2)o1 | 0.0 | · | · | -10.8 | -1.2 | 0.8 | · | ·
O=C(CCc1cn(Cc2ccc(F)cc2)c2ccccc12)N1CCOCC1 | 0.1 | · | · | -24.0 | 19.6* | 5.1 | -0.8 | 0.2
CC1C/C(=C/c2ccco2)C(=O)/C(=C/c2ccco2)C1 (configuration not stated) | · | 0.2 | 0.4 | -7.5 | 24.3* | 5.7 | 6.2 | 5.3
CCOC(=O)c1sc(NC(=O)c2cc(-c3ccc(C)cc3)nc3ccccc23)c(C#N)c1C | 47.0 | 0.1 | 0.0 | 5.9 | 2.4 | 0.0 | · | ·
CC(C)Oc1ccc(C(=O)Nc2cccc3cccnc23)cc1 | 0.3 | -0.1 | -1.9 | 3.7 | -0.9 | 0.1 | · | ·
CC(C)(C)c1ccc(S(=O)(=O)NNC(=O)c2cc3ccccc3[nH]2)cc1 | -1.4 | · | · | -4.3 | -0.9 | -0.2 | · | ·
Fc1ccc([C@@H]2CCNC[C@H]2COc2ccc3c(c2)OCO3)cc1 | -0.6 | 0.5 | 0.1 | -10.0 | 23.2*! | 12.6 | 11.4 | 7.2
Cc1nc(NCCc2ccccc2)sc1C(=O)N(C)C | -0.7 | · | · | -17.6 | -0.1 | 1.5 | · | ·
COc1ccc(CCn2c(C(C)C)nc3c(c(=O)c4ccccc4n3C)c2=O)cc1 | 114.8* | 0.2 | -2.0 | -19.1 | 30.2* | 10.2 | -0.2 | 13.2
COc1ccc(NS(=O)(=O)c2ccc(C(=O)N3CCN(c4ccc(F)cc4)CC3)cc2)cc1 | 0.4 | · | · | -14.0 | 21.8* | 15.6 | 16.4 | 14.5
O=C(c1ccc(S(=O)(=O)Nc2ccc(F)cc2)cc1)N1CCN(c2ccccn2)CC1 | 2.6 | 5.7 | 10.1 | -15.9 | 20.7* | 12.7 | 14.3 | 11.9
CC1(C)NC(=O)N(CC(=O)N2CCN(c3ccc([N+](=O)[O-])cc3)CC2)C1=O | -0.9 | · | · | -3.1 | -0.3 | -0.5 | · | ·
O=C(O)c1cccc(NC(=O)c2cn(-c3ccccc3)nc2-c2cc3ccccc3o2)c1 | -1.0 | 0.2 | 0.4 | -16.0 | 20.2* | 10.0 | 7.5 | 6.5
CCCCN(CCCC)c1ccc(C(=O)c2ccccc2C(=O)O)c(O)c1 | -0.6 | 0.9 | 2.2 | -11.8 | 34.3* | 16.3 | 3.8 | 2.7
O=C(Nc1ccc(Br)cc1)Nn1cnnc1 | 4.5 | · | · | -5.0 | 0.3 | 1.5 | · | ·
Cc1ccc(S(=O)(=O)/N=C(/c2ccc(F)cc2)N(C)C)cc1 | -0.2 | · | · | -5.7 | 1.3 | 0.6 | · | ·
SMILES | CRFR2-BP ag | TRPML3 ag | zfTRPN1 agonist | OXTR potentiate | OXTR ag | V1R ag counter | OXTR ag confirm | V1R ag counter 3x
Cc1cccc(NC(=O)C2(c3ccc([N+](=O)[O-])cc3)CCCC2)c1 | 8.2 | 2.1 | 8.0 | -24.6 | 22.1* | 17.4 | 7.4 | 3.3
CC(=O)c1c(C)[nH]c(C(=O)CN2C(=O)NC(C)(c3ccc(C)cc3)C2=O)c1C (configuration not stated) | 77.3* | 6.6 | 16.9 | -12.7 | 20.4* | 19.9 | 25.7* | 16.8
Cc1cccc(OCC(=O)Nc2ccncc2)c1C | -0.1 | · | · | -25.1 | 20.3* | 13.6 | 10.1 | 9.3
c1cc(C2CCN(Cc3nc(-c4ccc5c(c4)OCO5)no3)CC2)ccn1 | -0.3 | 3.1 | 5.8 | -11.0 | 7.6 | 6.6 | · | ·
CCCOc1ccc(-c2c(C(=O)N/N=C/c3ccc(C)o3)nnn2-c2nonc2N)cc1 | -1.2 | · | · | -1.1 | -0.8 | 4.0 | · | ·
Cc1cc(C)nc(NN2C(=O)/C(=C/c3ccccc3)SC2=S)n1 | -0.7 | -0.2 | -0.2 | 1.9 | -0.7 | -0.2 | · | ·
CCN(CC)c1ccc(C=Nc2ccc(C)cc2)c(O)c1 | -0.6 | 0.9 | 1.1 | -3.9 | -1.7 | -0.5 | · | ·
CCN(CC)c1ccc2ccc(=O)oc2c1 | -0.3 | -0.2 | 0.5 | -1.0 | -1.9 | -0.6 | · | ·
CCCn1c2ccccc2c2cnn(CC(=O)N3CCN(C4CCCCC4)CC3)c(=O)c21 | 0.5 | · | · | -5.9 | 2.6 | 3.6 | · | ·
CC(C)(C)CC(C)(C)NCC(O)COc1ccc2c(c1)CCC2 (configuration not stated) | 1.9 | 1.3 | 0.8 | -11.4 | 20.9* | 14.9 | 5.5 | 3.6
